Laboratory results: ChEMBL document CHEMBL1158901, “Chemical constituents of Garcinia fusca: structure elucidation of eight new xanthones and their cancer chemopreventive activity” (J Nat Prod, 2003)

What was measured:
[1] = Inhibition of TPA-induced EBV-early antigen activation in human Raji cells per 32 pmol TPA after 48 hrs; format: cell-based, human gammaherpesvirus 4
Method in brief: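 EBV-EA induction in Raji cells by 4 mM n-butyric acid plus 32 pmol TPA in RPMI 1640/10% FCS, 37 °C for 48 h, with compound at mol ratios to TPA of 10 to 1000. EA-positive cells counted blind, ≥500 per assay, relative to TPA-only control. IC50 is the mol ratio to TPA giving 50% inhibition, estimated by probit transformation.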

[2] = Cytotoxicity against human Raji cells assessed as cell viability at 32 nmol after 48 hrs by trypan blue assay; format: cell-based; settings: read-out: Activity
Method in brief: (§1)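 Raji cells grown to 10^6 cells/mL, pelleted and resuspended in RPMI 1640 with 10% FCS containing 4 mM n-butyric acid and 32 pmol TPA (20 ng/mL). Test compound added in DMSO at 32, 3.2 or 0.32 nmol (footnote also defines 16 nmol as 500 mol ratio). Incubated 48 h at 37 °C. Viable cells counted by Trypan Blue on a hemocytometer.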

[3] = Cytotoxicity against human Raji cells assessed as cell viability at 16 nmol after 48 hrs by trypan blue assay; format: cell-based; settings: read-out: Activity; method in brief: as §1
[4] = Cytotoxicity against human Raji cells assessed as cell viability at 3.2 nmol after 48 hrs by trypan blue assay; format: cell-based; settings: read-out: Activity; method in brief: as §1
[5] = Cytotoxicity against human Raji cells assessed as cell viability at 0.32 nmol after 48 hrs by trypan blue assay; format: cell-based; settings: read-out: Activity; method in brief: as §1
Raji [6] = test: TPA-induced EBV-early antigen activation in human Raji cells at 32 nmol after 48 hrs relative to TPA; settings: human gammaherpesvirus 4
Raji [7] = test: TPA-induced EBV-early antigen activation in human Raji cells at 16 nmol after 48 hrs relative to TPA; settings: human gammaherpesvirus 4
Raji [8] = test: TPA-induced EBV-early antigen activation in human Raji cells at 3.2 nmol after 48 hrs relative to TPA; settings: human gammaherpesvirus 4
Raji [9] = test: TPA-induced EBV-early antigen activation in human Raji cells at 0.32 nmol after 48 hrs relative to TPA; settings: human gammaherpesvirus 4

Structure (SMILES)	IC50 [1]	viability at 48 h, 32 nmol [2]	viability at 48 h, 16 nmol [3]	viability at 48 h, 3.2 nmol [4]	viability at 48 h, 0.32 nmol [5]	EBV-EA activation (Raji [6])	EBV-EA activation (Raji [7])	EBV-EA activation (Raji [8])	EBV-EA activation (Raji [9])
COc1c(O)c(CC=C(C)C)c2oc3cc(O)c(CC=C(C)C)c(O)c3c(=O)c2c1CC=C(C)C	210 molar ratio	70%	> 80%	> 80%	> 80%	0%	16.3%	59.2%	83.8%
COc1c(O)cc2oc3cc(O)c(CC=C(C)C)c(O)c3c(=O)c2c1C/C=C(\C)CCC=C(C)C [COWANIN]	320 molar ratio	70%	> 80%	> 80%	> 80%	0%	33.6%	71.6%	95.8%
CC(C)=CCC/C(C)=C/Cc1c(O)c(O)cc2oc3cc(O)c(CC=C(C)C)c(O)c3c(=O)c12 [NORCOWANIN]	315 molar ratio	70%	> 80%	> 80%	> 80%	0%	31.9%	70.1%	94.2%
CC1=C(/C=C/C(C)=C/C=C/C(C)=C/C=C/C=C(C)/C=C/C=C(C)/C=C/C2=C(C)CCCC2(C)C)C(C)(C)CCC1 [BETA CAROTENE]	400 molar ratio	–	–	–	–	9.1%	34.3%	82.7%	100%
COc1cc2c(=O)c3c(O)c(C/C=C(\C)CCC=C(C)C)c(O)cc3oc2cc1O [COWAXANTHONE]	398 molar ratio	70%	> 80%	> 80%	> 80%	0%	40.6%	76.6%	97.5%
COc1c(O)cc2oc3cc(O)c(CC=C(C)C)c(O)c3c(=O)c2c1CC=C(C)C [MANGOSTIN]	220 molar ratio	70%	> 80%	> 80%	> 80%	0%	19.1%	60%	89.2%
COc1c(O)cc2oc3cc(O)cc(O)c3c(=O)c2c1C/C=C(\C)CCC=C(C)C [RUBRAXANTHONE]	340 molar ratio	70%	> 80%	> 80%	> 80%	0%	39.5%	74.1%	96.8%
COc1c(O)cc2oc3cc(O)c(C/C=C(/C)CO)c(O)c3c(=O)c2c1C/C=C(\C)CCC=C(C)C [COWANOL]	310 molar ratio	70%	> 80%	> 80%	> 80%	0%	30.5%	69.6%	93.1%
COc1cc2oc3cc(O)c(OC)c(CC=C(C)C)c3c(=O)c2c(O)c1CC=C(C)C	270 molar ratio	70%	> 80%	> 80%	> 80%	0%	20.5%	62.6%	90.4%
